Laboratory results taken from article PMC9470386 (Plant Direct, 2022).
Entries after “also recorded” stand apart in the source; their conditions may differ.

Tests used:
[1] = target: T1, AtDLK2 wt (Arabidopsis thaliana, UniProt F4J6L0); assay: Differential scanning fluorimetry, AtDLK2 wt; type: binding
T1 sequence (F4J6L0 1-273): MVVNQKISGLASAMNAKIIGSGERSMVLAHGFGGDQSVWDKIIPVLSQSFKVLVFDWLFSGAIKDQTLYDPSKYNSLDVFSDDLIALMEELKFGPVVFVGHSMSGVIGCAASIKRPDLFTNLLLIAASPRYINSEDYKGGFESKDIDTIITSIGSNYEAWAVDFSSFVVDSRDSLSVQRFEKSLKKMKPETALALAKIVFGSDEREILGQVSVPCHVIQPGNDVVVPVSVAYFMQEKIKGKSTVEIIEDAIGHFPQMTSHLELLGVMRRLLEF

[2] = target: T2, AtDLK2 F167L (Arabidopsis thaliana, UniProt F4J6L0, F167L); assay: Differential scanning fluorimetry, AtDLK2 F167L; type: binding
T2 sequence (F4J6L0 1-273 F167L): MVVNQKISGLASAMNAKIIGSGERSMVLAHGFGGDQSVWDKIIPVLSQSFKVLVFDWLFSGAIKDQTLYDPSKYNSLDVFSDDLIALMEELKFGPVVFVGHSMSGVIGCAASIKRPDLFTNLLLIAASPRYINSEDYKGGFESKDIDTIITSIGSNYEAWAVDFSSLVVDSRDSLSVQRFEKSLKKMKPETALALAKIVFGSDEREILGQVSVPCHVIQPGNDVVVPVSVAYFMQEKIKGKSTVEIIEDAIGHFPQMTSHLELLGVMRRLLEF
How it was run: (§1)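 Recombinant protein was expressed in E. coli BL21(DE3), GST-affinity captured, tag removed by on-column HRV3 protease, then size-exclusion purified. DSF used 10 μg protein with rac-GR24 and 3× (final) Sypro Orange in 20 mM TRIS-HCl, 30 mM NaCl, 1 mM TCEP-HCl, pH 7.7. Heating ran 25–95°C at 1°C per minute, in triplicate, and was read from the denaturation curve and its derivative.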

[3] = target: T3, AtDLK2 F167A (Arabidopsis thaliana, UniProt F4J6L0, F167A); assay: Differential scanning fluorimetry, AtDLK2 F167A; type: binding
T3 sequence (F4J6L0 1-273 F167A): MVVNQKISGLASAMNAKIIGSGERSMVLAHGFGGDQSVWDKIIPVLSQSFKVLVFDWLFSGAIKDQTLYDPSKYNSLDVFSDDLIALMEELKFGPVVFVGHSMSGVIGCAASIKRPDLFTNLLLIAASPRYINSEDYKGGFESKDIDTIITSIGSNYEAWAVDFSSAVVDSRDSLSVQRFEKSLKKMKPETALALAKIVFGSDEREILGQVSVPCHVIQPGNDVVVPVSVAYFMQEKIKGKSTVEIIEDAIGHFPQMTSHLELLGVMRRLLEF
How it was run: as §1

[4] = target: T4, AtD14 (Arabidopsis thaliana, UniProt Q9SQR3); assay: Differential scanning fluorimetry, AtD14; type: binding
T4 sequence (Q9SQR3 1-267): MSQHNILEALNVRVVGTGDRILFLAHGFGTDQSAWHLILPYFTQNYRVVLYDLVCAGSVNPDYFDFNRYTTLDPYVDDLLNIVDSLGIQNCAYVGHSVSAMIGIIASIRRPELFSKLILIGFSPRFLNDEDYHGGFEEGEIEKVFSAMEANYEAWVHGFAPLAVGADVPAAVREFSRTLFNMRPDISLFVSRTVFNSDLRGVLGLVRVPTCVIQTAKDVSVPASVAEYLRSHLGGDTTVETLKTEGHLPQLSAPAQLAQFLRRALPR
How it was run: as §1

[5] = target: T4, AtD14; details: substrate rac‐GR24; ref Zhao et al., 2013; cited from earlier work
[6] = target: T4, AtD14; assay: Inhibition of AtD14 enzymatic activity on pNP acetate; type: biochemical; details: for inhibition of the enzymatic activity of AtD14 (in words): pNP acetate as substrate
[7] = target: T5, AtKAI2 (Arabidopsis thaliana, UniProt Q9SZU7); assay: Inhibition of AtKAI2 enzymatic activity on pNP acetate; type: biochemical; details: for inhibition of the enzymatic activity of AtKAI2 (in words): pNP acetate as substrate
T5 sequence (Q9SZU7 1-270): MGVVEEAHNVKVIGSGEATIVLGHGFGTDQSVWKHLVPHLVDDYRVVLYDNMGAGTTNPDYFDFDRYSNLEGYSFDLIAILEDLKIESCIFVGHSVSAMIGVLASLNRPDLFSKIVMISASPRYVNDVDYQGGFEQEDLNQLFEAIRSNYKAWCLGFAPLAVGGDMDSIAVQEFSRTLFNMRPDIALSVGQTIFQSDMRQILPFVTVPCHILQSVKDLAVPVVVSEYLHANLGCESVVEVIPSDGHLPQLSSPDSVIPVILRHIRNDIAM

[8] = tested on: AtDLK2 wt; assay: Michaelis–Menten kinetics on para‐nitrophenyl acetate, AtDLK2 wt; type: biochemical, Arabidopsis thaliana; details: substrate pNP acetate
[9] = target: T3, AtDLK2 F167A; assay: Michaelis–Menten kinetics on para‐nitrophenyl acetate, AtDLK2 F167A; type: biochemical; details: substrate pNP acetate
[10] = target: T5, AtKAI2; assay: Michaelis–Menten kinetics on para‐nitrophenyl acetate, AtKAI2; type: biochemical; details: substrate pNP acetate
[11] = target: T6, AtDLK2 (Arabidopsis thaliana, UniProt F4J6L0); details: ref Végh et al., 2017; cited from earlier work
T6 sequence (F4J6L0 1-273): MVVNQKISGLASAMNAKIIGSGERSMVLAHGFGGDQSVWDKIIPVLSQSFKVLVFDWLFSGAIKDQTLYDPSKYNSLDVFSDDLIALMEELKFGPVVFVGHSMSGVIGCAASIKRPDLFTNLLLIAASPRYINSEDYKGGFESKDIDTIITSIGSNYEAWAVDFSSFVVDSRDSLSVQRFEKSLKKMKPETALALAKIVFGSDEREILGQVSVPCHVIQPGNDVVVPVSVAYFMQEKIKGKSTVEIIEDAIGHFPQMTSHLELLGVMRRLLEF

[12] = target: T6, AtDLK2; details: at high concentrations; ref Végh et al., 2017; cited from earlier work
[13] = substrate: CC(=O)Oc1ccc([N+](=O)[O-])cc1; assay: Michaelis–Menten kinetics on para‐nitrophenyl acetate, AtKAI2; type: biochemical, Arabidopsis thaliana; details: other: AtKAI2, substrate pNP acetate; pH 7.0
[14] = substrate: CC(=O)Oc1ccc([N+](=O)[O-])cc1; assay: Michaelis–Menten kinetics on para‐nitrophenyl acetate, AtDLK2 wt; type: biochemical, Arabidopsis thaliana; details: other: AtDLK2 wt, substrate pNP acetate; pH 7.0
[15] = substrate: CC(=O)Oc1ccc([N+](=O)[O-])cc1; assay: Michaelis–Menten kinetics on para‐nitrophenyl acetate, AtDLK2 F167L; type: biochemical, Arabidopsis thaliana; details: other: AtDLK2 F167L, substrate pNP acetate; pH 7.0
[16] = substrate: CC(=O)Oc1ccc([N+](=O)[O-])cc1; assay: Michaelis–Menten kinetics on para‐nitrophenyl acetate, AtDLK2 F167A; type: biochemical, Arabidopsis thaliana; details: other: AtDLK2 F167A, substrate pNP acetate; pH 7.0
[17] = substrate: CC(=O)Oc1ccc([N+](=O)[O-])cc1; assay: Michaelis–Menten kinetics on para‐nitrophenyl acetate, AtD14; type: biochemical, Arabidopsis thaliana; details: other: AtD14, substrate pNP acetate; pH 7.0
[18] = 100 μM concentration of 1, pNP acetate as substrate

In the case of `CC1=C[C@H](O/C=C2/C(=O)O[C@@H]3c4ccccc4C[C@H]23)OC1=O` (racemic) [rac‐GR24], the “rac‐GR24‐induced destabilization in DSF” value [1] is reported as “no or marginal”, the “rac‐GR24‐induced destabilization in DSF” value [2] is reported as “no or marginal” and the “rac‐GR24‐induced destabilization in DSF” value [3] is reported as “no or marginal”. For the same molecule, the “rac‐GR24‐induced destabilization in DSF” value [4] was “clearly destabilize” and the “turnover rate of AtD14” value [5] was 1 molecule/3 min.

In the case of `CC1(c2ccccc2)CC(C)(C)N2C(=O)C(=O)c3cccc1c32` (stereo not shown) [Compound 1, 4,4,6‐Trimethyl‐6‐phenyl‐5,6‐dihydro‐4H‐pyrrolo[3,2,1‐ij]quinoline‐1,2‐dione], the “retained activity of AtD14” value [6, 18] is reported as 84%, the “decrease of AtD14's enzymatic activity” value ([6]; 1 at concentrations of 12.5 μM or higher) is reported as “slight decrease” and the “inhibition of the enzymatic activity of AtD14 (in words)” value [6] is reported as “only marginally inhibits”. For the same molecule, the “inhibition of the enzymatic activity of AtD14 (in words)” value ([6]; listed as compound 1) was “only marginally decreasing”, the “retained activity of AtKAI2” value [7, 18] was 95% and the “decrease of AtKAI2's activity” value ([7]; 1 at concentrations of 50 μM or higher) was “marginal decrease”. The “inhibition of the enzymatic activity of AtKAI2 (in words)” value [7] was “only marginally inhibits” and the “inhibition of the enzymatic activity of AtKAI2 (in words)” value ([7]; listed as compound 1) was “only marginally decreasing”.

With `CC(=O)Oc1ccc([N+](=O)[O-])cc1` [pNP acetate, para‐nitrophenyl acetate] the “catalytic efficiency of AtDLK2 relative to AtD14” value [8] was 625 times higher, the “catalytic efficiency of AtDLK2 relative to AtKAI2” value [8] was 6.7 times higher and the “turnover number (kcat)” value [9] was 67 molecules per second. The “catalytic efficiency of AtKAI2 relative to AtD14” value [10] was 94 times higher.

In the case of (−)‐5‐deoxystrigol, the “hydrolytic activity of AtDLK2 (in words)” value [11] is given as “moderate hydrolytic activity; also recorded: poor but detectable hydrolytic activity” and the “reaction of AtDLK2 in DSF experiments (in words)” value [12] is given as “able to react”.

B1: AtKAI2 (Arabidopsis thaliana) (protein)
chain: MGVVEEAHNVKVIGSGEATIVLGHGFGTDQSVWKHLVPHLVDDYRVVLYDNMGAGTTNPDYFDFDRYSNLEGYSFDLIAILEDLKIESCIFVGHSVSAMIGVLASLNRPDLFSKIVMISASPRYVNDVDYQGGFEQEDLNQLFEAIRSNYKAWCLGFAPLAVGGDMDSIAVQEFSRTLFNMRPDIALSVGQTIFQSDMRQILPFVTVPCHILQSVKDLAVPVVVSEYLHANLGCESVVEVIPSDGHLPQLSSPDSVIPVILRHIRNDIAM
In the case of B1, the Km [13] is reported as 1.56 ± 0.06 × 10^−3 M, the kcat [13] is reported as 23.6 ± 0.6 s⁻¹ and the kcat/Km [13] is reported as 15100 ± 600 M⁻¹ s⁻¹.

B2: AtDLK2 wt (Arabidopsis thaliana) (protein)
chain: MVVNQKISGLASAMNAKIIGSGERSMVLAHGFGGDQSVWDKIIPVLSQSFKVLVFDWLFSGAIKDQTLYDPSKYNSLDVFSDDLIALMEELKFGPVVFVGHSMSGVIGCAASIKRPDLFTNLLLIAASPRYINSEDYKGGFESKDIDTIITSIGSNYEAWAVDFSSFVVDSRDSLSVQRFEKSLKKMKPETALALAKIVFGSDEREILGQVSVPCHVIQPGNDVVVPVSVAYFMQEKIKGKSTVEIIEDAIGHFPQMTSHLELLGVMRRLLEF
For B2, the Km [14] was 2.58 ± 0.10 × 10^−4 M, the kcat [14] was 26.6 ± 0.7 s⁻¹ and the kcat/Km [14] was 103000 ± 4000 M⁻¹ s⁻¹.

B3: AtDLK2 F167L (Arabidopsis thaliana; F167L) (protein)
chain: MVVNQKISGLASAMNAKIIGSGERSMVLAHGFGGDQSVWDKIIPVLSQSFKVLVFDWLFSGAIKDQTLYDPSKYNSLDVFSDDLIALMEELKFGPVVFVGHSMSGVIGCAASIKRPDLFTNLLLIAASPRYINSEDYKGGFESKDIDTIITSIGSNYEAWAVDFSSLVVDSRDSLSVQRFEKSLKKMKPETALALAKIVFGSDEREILGQVSVPCHVIQPGNDVVVPVSVAYFMQEKIKGKSTVEIIEDAIGHFPQMTSHLELLGVMRRLLEF
In the case of B3, the Km [15] is reported as 2.53 ± 0.16 × 10^−4 M, the kcat [15] is reported as 69.8 ± 1.5 s⁻¹ and the kcat/Km [15] is reported as 276000 ± 17000 M⁻¹ s⁻¹.

B4: AtDLK2 F167A (Arabidopsis thaliana; F167A) (protein)
chain: MVVNQKISGLASAMNAKIIGSGERSMVLAHGFGGDQSVWDKIIPVLSQSFKVLVFDWLFSGAIKDQTLYDPSKYNSLDVFSDDLIALMEELKFGPVVFVGHSMSGVIGCAASIKRPDLFTNLLLIAASPRYINSEDYKGGFESKDIDTIITSIGSNYEAWAVDFSSAVVDSRDSLSVQRFEKSLKKMKPETALALAKIVFGSDEREILGQVSVPCHVIQPGNDVVVPVSVAYFMQEKIKGKSTVEIIEDAIGHFPQMTSHLELLGVMRRLLEF
In the case of B4, the Km [16] is reported as 2.78 ± 0.08 × 10^−4 M, the kcat [16] is reported as 66.9 ± 0.6 s⁻¹ and the kcat/Km [16] is reported as 241000 ± 7000 M⁻¹ s⁻¹.

B5: AtD14 (Arabidopsis thaliana) (protein)
chain: MSQHNILEALNVRVVGTGDRILFLAHGFGTDQSAWHLILPYFTQNYRVVLYDLVCAGSVNPDYFDFNRYTTLDPYVDDLLNIVDSLGIQNCAYVGHSVSAMIGIIASIRRPELFSKLILIGFSPRFLNDEDYHGGFEEGEIEKVFSAMEANYEAWVHGFAPLAVGADVPAAVREFSRTLFNMRPDISLFVSRTVFNSDLRGVLGLVRVPTCVIQTAKDVSVPASVAEYLRSHLGGDTTVETLKTEGHLPQLSAPAQLAQFLRRALPR
With B5 the Km [17] was 2.00 ± 0.16 × 10^−2 M, the kcat [17] was 3.2 ± 0.06 s⁻¹ and the kcat/Km [17] was 160 ± 12 M⁻¹ s⁻¹.
